Test results taken from PMC3475257 (The FASEB Journal, 2012).

Tested on: fully infectious HXB2 HIV‐1
Test: HXB2 virus infectivity assay
Format: cell-based
Settings: up to 1 μM, TZM‐bl cells
Summary of the method: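 TZM-bl reporter cells were seeded at 2×10^4 cells/well in 10% serum DMEM and left to adhere 18-24 h at 37°C. Medium was then swapped for serum-free DMEM containing 40 μg/ml DEAE-dextran. Test compound was added, followed by concentrated HXB2 stock diluted in the same medium. Infection ran 18 h at 37°C, with a luciferase (Steady-Glo) read-out.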

Structure (SMILES): CCCCCCCCCCCCCCC[C@@H](O)[C@@H](N)CO [sphinganine, D‐erythrodihydrosphingosine]
- Effect of sphinganine alone on viral infectivity: did not affect viral infectivity
